Experimental data reported in ChEMBL document CHEMBL4052730, “Synthesis and evaluation of (E)-2-(5-phenylpent-2-en-4-ynamido)cyclohex-1-ene-1-carboxylate derivatives as HCA2 receptor agonists” (Bioorg Med Chem, 2017).

Legend:
[1] = molecular target: T1, Hydroxycarboxylic acid receptor 2 (Homo sapiens, UniProt Q8TDS4); experiment: Agonist activity at recombinant human HCA2 receptor expressed in Flp-IN HEK cells assessed as reduction in forskolin-stimulated cAMP accumulation measured after 30 mins; type: functional, cell-based
T1 sequence (Q8TDS4 whole entry): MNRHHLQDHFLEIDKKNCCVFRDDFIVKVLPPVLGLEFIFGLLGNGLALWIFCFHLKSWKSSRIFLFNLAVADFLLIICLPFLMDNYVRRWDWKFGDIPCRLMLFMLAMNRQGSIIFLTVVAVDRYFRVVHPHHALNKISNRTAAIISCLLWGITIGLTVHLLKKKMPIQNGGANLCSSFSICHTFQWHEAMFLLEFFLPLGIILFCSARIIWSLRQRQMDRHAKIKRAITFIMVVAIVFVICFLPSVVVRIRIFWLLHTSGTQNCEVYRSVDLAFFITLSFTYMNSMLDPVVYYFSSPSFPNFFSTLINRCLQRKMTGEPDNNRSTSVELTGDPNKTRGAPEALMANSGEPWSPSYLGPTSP
Outline: (§1)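 Flp-In-293 cells stably expressing recombinant human HCA2, 12,000 cells/well, treated with compounds plus 3 µM forskolin for 30 min in PBS containing 0.5 mM IBMX, without BSA. Read-out is reduction of forskolin-stimulated cAMP, reported as EC50 and as maximal inhibition (%). Mean ± SD of at least three experiments, each in duplicate.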

[2] = molecular target: T1, Hydroxycarboxylic acid receptor 2; experiment: Displacement of [5,6-3H]-nicotinic acid from recombinant human HCA2 receptor expressed in Flp-IN HEK cell membranes after 2 hrs by microbeta counting method
Outline: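 Membranes from human HCA2-expressing Flp-In-293 cells were prepared by acoustic disruption in TE buffer (pH 7.6) and centrifugation at 21,000g. They were used at 25 µg/well in 50 mM Tris-HCl, 1 mM MgCl2, 0.02% CHAPS, pH 7.6, without BSA. Competition with 20 nM [5,6-3H]-nicotinic acid ran 2 h at room temperature, followed by GF/B filtration and scintillation counting. Duplicates, repeated three times.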

[3] = molecular target: T1, Hydroxycarboxylic acid receptor 2; experiment: Agonist activity at recombinant human HCA2 receptor expressed in Flp-IN HEK cells assessed as reduction in forskolin-stimulated cAMP accumulation measured after 30 mins relative to control; type: functional, cell-based; outline: as §1

Structure (SMILES) | EC50 [1] | IC50 [2] | Emax [3]
O=C(CCC#Cc1ccccc1F)NC1=C(C(=O)O)CCCC1 | 360 nM | 67 nM | 90%
O=C(CCc1ccc(-c2ccccc2Cl)cc1)NC1=C(C(=O)O)CCCC1 | 130 nM | 75 nM | 92%
O=C(CCc1ccc(-c2ccccc2F)cc1)NC1=C(C(=O)O)CCCC1 | 190 nM | 282 nM | 97%
O=C(/C=C/C#Cc1ccccc1O)NC1=C(C(=O)O)CCCC1 | 250 nM | 37 nM | 78%
O=C(CCC#Cc1ccccc1O)NC1=C(C(=O)O)CCCC1 | 720 nM | 229 nM | 93%
O=C(CCc1ccc(-c2ccc(O)cc2)cc1)NC1=C(C(=O)O)CCCC1 | 70 nM | 21 nM | 92%
O=C(CCC#Cc1ccccc1Cl)NC1=C(C(=O)O)CCCC1 | 190 nM | 56 nM | 95%
O=C(CCC#Cc1ccc(O)cc1Cl)NC1=C(C(=O)O)CCCC1 | 90 nM | 76 nM | 94%
O=C(/C=C/C#Cc1ccc(O)cc1F)NC1=C(C(=O)O)CCCC1 | 110 nM | 331 nM | 96%
O=C(CCC#Cc1ccc(C(=O)O)cc1)NC1=C(C(=O)O)CCCC1 | 5610 nM | 3620 nM | 74%
O=C(CCC#Cc1cccc(O)c1)NC1=C(C(=O)O)CCCC1 | 2980 nM | 138 nM | 89%
O=C(CCC#Cc1ccc(O)cc1F)NC1=C(C(=O)O)CCCC1 | 80 nM | 28 nM | 93%
O=C(CCC#Cc1ccc(F)cc1)NC1=C(C(=O)O)CCCC1 | 630 nM | 291 nM | 99%
O=C(/C=C/C#Cc1cccc(O)c1)NC1=C(C(=O)O)CCCC1 | 390 nM | 383 nM | 92%
O=C(CCc1ccc(-c2ccc(O)cc2F)cc1)NC1=C(C(=O)O)CCCC1 | 260 nM | 58 nM | 99%
O=C(CCc1ccc(-c2ccccc2O)cc1)NC1=C(C(=O)O)CCCC1 | 410 nM | 40 nM | 90%
O=C(CCc1ccc(-c2cccc(O)c2)cc1)NC1=C(C(=O)O)CCCC1 | 230 nM | 32 nM | 96%
O=C(CCC#Cc1ccc(O)cn1)NC1=C(C(=O)O)CCCC1 | 3370 nM | 665 nM | 91%
O=C(/C=C/C#Cc1ccc(O)cc1)NC1=C(C(=O)O)CCCC1 | 130 nM | 25 nM | 97%
O=C(/C=C/C#Cc1ccccc1Cl)NC1=C(C(=O)O)CCCC1 | 270 nM | 88 nM | 88%
O=C(/C=C/C#Cc1ccccc1)NC1=C(C(=O)O)CCCC1 | 1010 nM | 327 nM | 79%
O=C(/C=C/CCc1ccccc1)NC1=C(C(=O)O)CCCC1 | 19600 nM | 2830 nM | 70%
O=C(CCC#Cc1ccc(O)cc1)NC1=C(C(=O)O)CCCC1 | 160 nM | 13 nM | 91%
O=C(/C=C/C#Cc1ccccc1F)NC1=C(C(=O)O)CCCC1 | 450 nM | 16 nM | 84%
